According to ChEMBL document CHEMBL4219108, “Synthesis, photophysical properties, and photodynamic activity of positional isomers of TFPP-glucose conjugates” (Bioorg Med Chem, 2018):
The source made the active and inactive calls. The calls are words filed in the database; no cut-off is given here.

Columns and labels:
[1] = Lipophilicity, log P of the compound; type: physicochemical; conditions: octanol/water
Summary of the method: (§1)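 Log P (n-octanol/water partition) determined by reverse-phase thin-layer chromatography.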

[2] = Drug uptake in rat RGK1 cells at 2.5 uM measured after 8 to 24 hrs by fluorescence assay; type: ADME, cell-based
Summary of the method: (§2)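 RGK cells (MNNG-induced mutant of rat RGM gastric mucosal line; DMEM/F12 1:1, 10% FCS, antibiotic-antimycotic) plated 2.5×10^6/well for 24 h. Pre-incubated 2 h with or without cytochalasin B (50 µM final), then given 2.5 µM compound in medium with 1% DMSO for 8 or 24 h. PBS-washed twice, lysed in DMSO. Fluorescence read at ex 430/em 650 nm and quantified against per-compound DMSO calibration. Mean ± SD of three replicates.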

U-251 = test: Phototoxicity against human U251 cells assessed as reduction in cell survival at 0.2 to 1 uM pretreated for 24 hrs followed by 16 J/cm2 irradiation with halogen lamp measured after 24 hrs by CCK8 assay; type: functional, cell-based
Summary of the method: (§3)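 HeLa, U251 (DMEM, 10% FCS) or RGK cells plated 5×10^3/well and grown 24 h. Conjugate added at 0.1–1 µM (final 1% DMSO) for 24 h. Cells PBS-washed twice, given fresh medium and irradiated with a 100 W halogen lamp (water jacket, λ >500 nm) to 16 J cm⁻². WST-8 absorbance read at 450 nm 24 h later; survival normalized to untreated wells. EC50 for 50% cell death. Mean ± SD of six replicates.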

[3] = Dark toxicity in human HeLa cells assessed as reduction in cell survival at 1 uM measured after 24 hrs by CCK8 assay; type: cell-based
Summary of the method: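 HeLa cells seeded 5×10^3/well, grown 24 h (37°C, 5% CO2), then given conjugate at 1.0 μM (final 1% DMSO) for 24 h. Washed twice with PBS, fresh medium added, kept without light (0 J cm⁻²). WST-8 (CCK-8) read at 450 nm 24 h later. Survival normalized to untreated wells; mean ± SD of six replicates.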

[4] = n-Octanol/water partition co-efficient, log P of the compound by RP-TLC method; type: physicochemical; summary of the method: as §1
HeLa = test: Phototoxicity against human HeLa cells assessed as reduction in cell survival up to 1 uM pretreated for 24 hrs followed by 16 J/cm2 irradiation with halogen lamp measured after 24 hrs by CCK8 assay; type: functional, cell-based; summary of the method: as §3
Rattus norvegicus = species: Rattus norvegicus; test: Phototoxicity against rat RGK1 cells assessed as reduction in cell survival at 0.2 to 1 uM pretreated for 24 hrs followed by 16 J/cm2 irradiation with halogen lamp measured after 24 hrs by CCK8 assay; type: functional, cell-based; summary of the method: as §3
[5] = Drug uptake in rat RGK1 cells at 2.5 uM measured after 8 to 24 hrs in presence of GLUT1 inhibitor cytochalasin B by fluorescence assay; type: ADME, cell-based; summary of the method: as §2

With `OCCOc1c(F)c(F)c(-c2c3nc(c(-c4c(F)c(F)c(OCCO)c(F)c4F)c4ccc([nH]4)c(-c4c(F)c(F)c(F)c(F)c4F)c4nc(c(-c5c(F)c(F)c(F)c(F)c5F)c5ccc2[nH]5)C=C4)C=C3)c(F)c1F` as the molecule, how does the logP [1] read?
The logP was 6.5.

For `OCCOc1c(F)c(F)c(-c2c3nc(c(-c4c(F)c(F)c(OCCO)c(F)c4F)c4ccc([nH]4)c(-c4c(F)c(F)c(OCCO)c(F)c4F)c4nc(c(-c5c(F)c(F)c(F)c(F)c5F)c5ccc2[nH]5)C=C4)C=C3)c(F)c1F`, which logP [1] is on record?
The logP was 5.4.

Which results are given for `OC[C@H]1OC(Sc2c(F)c(F)c(-c3c4nc(c(-c5c(F)c(F)c(F)c(F)c5F)c5ccc([nH]5)c(-c5c(F)c(F)c(F)c(F)c5F)c5nc(c(-c6c(F)c(F)c(F)c(F)c6F)c6ccc3[nH]6)C=C5)C=C4)c(F)c2F)[C@H](O)[C@@H](O)[C@@H]1O` (stereo partly specified)?
Drug uptake [2]: Active; Activity (U-251): Active; Activity [3]: Non-Toxic; logP [4]: 6.05; Activity (HeLa): Active; Activity (Rattus norvegicus): Active

With `OC1O[C@H](CSc2c(F)c(F)c(-c3c4nc(c(-c5c(F)c(F)c(F)c(F)c5F)c5ccc([nH]5)c(-c5c(F)c(F)c(F)c(F)c5F)c5nc(c(-c6c(F)c(F)c(F)c(F)c6F)c6ccc3[nH]6)C=C5)C=C4)c(F)c2F)[C@@H](O)[C@H](O)[C@H]1O` (stereo partly specified) as the molecule, how does the Drug uptake [2] read?
The Drug uptake was “Active”.

What about the Activity (U-251) of the same molecule?
Its Activity is “Active”.

What about the Activity [3] of the same molecule?
The Activity was “Non-Toxic”.

What about the logP [4] of the same molecule?
The logP was 6.5.

What about the Activity (HeLa) of the same molecule?
The Activity was “Active”.

And the Activity (Rattus norvegicus)?
The Activity was “Active”.

Which Drug uptake [2] does the source give for `OC[C@H]1OC(O)[C@H](O)[C@@H](O)[C@@H]1Sc1c(F)c(F)c(-c2c3nc(c(-c4c(F)c(F)c(F)c(F)c4F)c4ccc([nH]4)c(-c4c(F)c(F)c(F)c(F)c4F)c4nc(c(-c5c(F)c(F)c(F)c(F)c5F)c5ccc2[nH]5)C=C4)C=C3)c(F)c1F` (stereo partly specified) here?
Its Drug uptake is “Active”.

And the Activity (U-251)?
The Activity was “Active”.

What about the Activity [3] of the same molecule?
Its Activity is “Non-Toxic”.

And the logP [4]?
Its logP is 6.3.

And the Drug uptake [5]?
The Drug uptake was “Not Active”.

And the Activity (HeLa)?
The Activity was “Active”.

And the Activity (Rattus norvegicus)?
Its Activity is “Active”.

With `OC[C@H]1OC(O)[C@H](O)[C@@H](Sc2c(F)c(F)c(-c3c4nc(c(-c5c(F)c(F)c(F)c(F)c5F)c5ccc([nH]5)c(-c5c(F)c(F)c(F)c(F)c5F)c5nc(c(-c6c(F)c(F)c(F)c(F)c6F)c6ccc3[nH]6)C=C5)C=C4)c(F)c2F)[C@@H]1O` (stereo partly specified) as the molecule, how does the Drug uptake [2] read?
The Drug uptake was “Active”.

What about the Activity (U-251) of the same molecule?
The Activity was “Active”.

What about the Activity [3] of the same molecule?
The Activity was “Non-Toxic”.

What about the logP [4] of the same molecule?
The logP was 6.21.

What about the Drug uptake [5] of the same molecule?
Its Drug uptake is “Not Active”.

What about the Activity (HeLa) of the same molecule?
Its Activity is “Active”.

And the Activity (Rattus norvegicus)?
The Activity was “Active”.

For `OC[C@H]1OC(O)[C@H](Sc2c(F)c(F)c(-c3c4nc(c(-c5c(F)c(F)c(F)c(F)c5F)c5ccc([nH]5)c(-c5c(F)c(F)c(F)c(F)c5F)c5nc(c(-c6c(F)c(F)c(F)c(F)c6F)c6ccc3[nH]6)C=C5)C=C4)c(F)c2F)[C@@H](O)[C@@H]1O` (stereo partly specified), which Drug uptake [2] is on record?
Its Drug uptake is “Active”.

And the Activity (U-251)?
Its Activity is “inactive”.

And the Activity [3]?
Its Activity is “Non-Toxic”.

What about the logP [4] of the same molecule?
Its logP is 6.87.

And the Drug uptake [5]?
Its Drug uptake is “Not Active”.

And the Activity (HeLa)?
Its Activity is “inactive”.

And the Activity (Rattus norvegicus)?
Its Activity is “inactive”.

Which logP [1] does the source give for `OCCOc1c(F)c(F)c(-c2c3nc(c(-c4c(F)c(F)c(F)c(F)c4F)c4ccc([nH]4)c(-c4c(F)c(F)c(OCCO)c(F)c4F)c4nc(c(-c5c(F)c(F)c(F)c(F)c5F)c5ccc2[nH]5)C=C4)C=C3)c(F)c1F` here?
The logP was 6.5.
